Experiments:
[1] = Drug uptake in baboon prefrontal cortex at 111 +/- 18 MBq, iv by PET analysis in presence of WAY100635; type: ADME, organism-based; details: papio anubis, in vivo
Procedure, shortened: (§1)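 Baboon PET run as for baseline: ketamine/isoflurane anesthesia, iv bolus of tracer, 180 min 3-D acquisition, right and left regions averaged. WAY100635 maleate (0.5 mg/kg iv in 12 mL saline) was given at 50–60 min after tracer injection as a chase/blocking challenge.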

[2] = Drug uptake in baboon temporal cortex at 111 +/- 18 MBq, iv by PET analysis in presence of WAY100635; type: ADME, organism-based; details: papio anubis, in vivo; procedure, shortened: as §1
Nucleic Acid [3] = assay: Ratio of drug level in hippocampus to cerebellum in baboon at 111 +/- 18 MBq, iv after 175 mins by PET analysis; type: ADME, organism-based; details: papio anubis, in vivo
Plasma = assay: Binding to human plasma proteins
[4] = Tmax in baboon insula cortex at 111 +/- 18 MBq, iv by PET analysis; type: ADME, organism-based; details: papio anubis, in vivo
Procedure, shortened: (§2)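 Two fasted male baboons were given ketamine (10 mg/kg im) and kept under 1.5–2.0% isoflurane, with core temperature held at 37 °C. Tracer in 10% ethanol/90% saline was given as an iv bolus, and 3-D emission data were acquired for 180 min. Regional time-activity curves came from regions of interest, with right and left regions averaged.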

[5] = Metabolic stability of the compound in baboon plasma assessed as unmetabolized parent fraction after 90 mins by HPLC analysis; type: ADME, cell-free; details: papio anubis, read-out: Stability
Procedure, shortened: (§3)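 Radiotracer given as an iv bolus to anesthetized baboons. Arterial blood was drawn at 2, 12, 30, 60, 90, 120, 150 and 180 min and centrifuged at 2000 rpm for 1 min. Plasma was mixed with acetonitrile, vortexed and spun at 14,000 rpm for 4 min. The supernatant was counted, then analysed by reversed-phase HPLC with radioactivity detection. Parent percentage was corrected for background and decay, with a QC standard run at the start and end.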

[6] = Metabolic stability of the compound in baboon plasma assessed as unmetabolized parent fraction after 30 mins by HPLC analysis; type: ADME, cell-free; details: papio anubis, read-out: Stability; procedure, shortened: as §3
[7] = Binding to baboon plasma proteins; details: papio anubis
Nucleic Acid [8] = assay: Ratio of drug level in prefrontal cortex to cerebellum in baboon at 111 +/- 18 MBq, iv after 175 mins by PET analysis; type: ADME, organism-based; details: papio anubis, in vivo
[9] = Metabolic stability of the compound in baboon plasma assessed as unmetabolized parent fraction after 180 mins by HPLC analysis; type: ADME, cell-free; details: papio anubis, read-out: Stability; procedure, shortened: as §3
[10] = Tmax in baboon amygdala at 111 +/- 18 MBq, iv by PET analysis; type: ADME, organism-based; details: papio anubis, in vivo; procedure, shortened: as §2
[11] = Drug uptake in baboon thalamus at 111 +/- 18 MBq, iv by PET analysis in presence of WAY100635; type: ADME, organism-based; details: papio anubis, in vivo; procedure, shortened: as §1
[12] = Drug uptake in baboon cingulate at 111 +/- 18 MBq, iv by PET analysis in presence of WAY100635; type: ADME, organism-based, Cingulate cortex; details: papio anubis, in vivo; procedure, shortened: as §1
Nucleic Acid [13] = assay: Ratio of drug level in dorsal raphe nucleus to cerebellum in baboon at 111 +/- 18 MBq, iv after 175 mins by PET analysis; type: ADME, organism-based; details: papio anubis, in vivo
Nucleic Acid [14] = assay: Ratio of drug level in insular cortex to cerebellum in baboon at 111 +/- 18 MBq, iv after 175 mins by PET analysis; type: ADME, organism-based; details: papio anubis, in vivo
[15] = Tmax in baboon cingulate cortex at 111 +/- 18 MBq, iv by PET analysis; type: ADME, organism-based; details: papio anubis, in vivo; procedure, shortened: as §2
[16] = Metabolic stability of the compound in baboon plasma assessed as unmetabolized parent fraction after 2 mins by HPLC analysis; type: ADME, cell-free; details: papio anubis, read-out: Stability; procedure, shortened: as §3
[17] = Metabolic stability of the compound in baboon plasma assessed as unmetabolized parent fraction after 150 mins by HPLC analysis; type: ADME, cell-free; details: papio anubis, read-out: Stability; procedure, shortened: as §3
[18] = Drug uptake in baboon insular cortex at 111 +/- 18 MBq, iv by PET analysis in presence of WAY100635; type: ADME, organism-based; details: papio anubis, in vivo; procedure, shortened: as §1
[19] = Tmax in baboon cerebellum at 111 +/- 18 MBq, iv by PET analysis; type: ADME, organism-based; details: papio anubis, in vivo; procedure, shortened: as §2
Papio anubis = assay: Drug metabolism in baboon at 111 +/- 18 MBq, iv after 2 to 180 mins; type: ADME, organism-based; details: in vivo; procedure, shortened: as §3
Nucleic Acid [20] = assay: Ratio of drug level in thalamus to cerebellum in baboon at 111 +/- 18 MBq, iv after 175 mins by PET analysis; type: ADME, organism-based; details: papio anubis, in vivo
[21] = Drug uptake in baboon anterior cingulate at 111 +/- 18 MBq, iv by PET analysis in presence of WAY100635; type: ADME, organism-based; details: papio anubis, in vivo; procedure, shortened: as §1
Nucleic Acid [22] = assay: Ratio of drug level in anterior cingulate cortex to cerebellum in baboon at 111 +/- 18 MBq, iv after 175 mins by PET analysis; type: ADME, organism-based; details: papio anubis, in vivo
[23] = Drug uptake in baboon cerebellum at 111 +/- 18 MBq, iv by PET analysis in presence of WAY100635; type: ADME, organism-based; details: papio anubis, in vivo; procedure, shortened: as §1
[24] = Metabolic stability of the compound in baboon plasma assessed as unmetabolized parent fraction after 120 mins by HPLC analysis; type: ADME, cell-free; details: papio anubis, read-out: Stability; procedure, shortened: as §3
[25] = Drug uptake in baboon caudate at 111 +/- 18 MBq, iv by PET analysis in presence of WAY100635; type: ADME, organism-based; details: papio anubis, in vivo; procedure, shortened: as §1
[26] = Drug uptake in baboon amygdala at 111 +/- 18 MBq, iv by PET analysis in presence of WAY100635; type: ADME, organism-based; details: papio anubis, in vivo; procedure, shortened: as §1
[27] = Drug uptake in baboon hippocampus at 111 +/- 18 MBq, iv by PET analysis in presence of WAY100635; type: ADME, organism-based; details: papio anubis, in vivo; procedure, shortened: as §1
[28] = Tmax in baboon hippocampus at 111 +/- 18 MBq, iv by PET analysis; type: ADME, organism-based; details: papio anubis, in vivo; procedure, shortened: as §2
Nucleic Acid [29] = assay: Ratio of drug level in cingulate cortex to cerebellum in baboon at 111 +/- 18 MBq, iv after 175 mins by PET analysis; type: ADME, organism-based; details: papio anubis, in vivo
[30] = Tmax in baboon striatum at 111 +/- 18 MBq, iv by PET analysis; type: ADME, organism-based; details: papio anubis, in vivo
Procedure, shortened: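 Baseline PET in two fasted male baboons on an ECAT EXACT HR+ scanner. Animals were immobilized with ketamine (10 mg/kg im), kept on 1.5–2.0% isoflurane via endotracheal tube, held at 37 °C core temperature, and hydrated with 0.9% NaCl. Radiotracer in 10% ethanol/saline was given as an iv bolus. Emission was recorded for 180 min in 3-D mode. Region time-activity curves used right/left averaged ROIs.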

Nucleic Acid [31] = assay: Ratio of drug level in amygdala to cerebellum in baboon at 111 +/- 18 MBq, iv after 175 mins by PET analysis; type: ADME, organism-based; details: papio anubis, in vivo
Nucleic Acid [32] = assay: Ratio of drug level in temporal cortex to cerebellum in baboon at 111 +/- 18 MBq, iv after 175 mins by PET analysis; type: ADME, organism-based; details: papio anubis, in vivo
[33] = Metabolic stability of the compound in baboon plasma assessed as unmetabolized parent fraction after 12 mins by HPLC analysis; type: ADME, cell-free; details: papio anubis, read-out: Stability; procedure, shortened: as §3
[34] = Metabolic stability of the compound in baboon plasma assessed as unmetabolized parent fraction after 60 mins by HPLC analysis; type: ADME, cell-free; details: papio anubis, read-out: Stability; procedure, shortened: as §3
[35] = Tmax in baboon prefrontal cortex at 111 +/- 18 MBq, iv by PET analysis; type: ADME, organism-based; details: papio anubis, in vivo; procedure, shortened: as §2

Drug uptake [1]: Active | Drug uptake [2]: Active | Ratio (Nucleic Acid [3]): 4 | plasma protein binding (Plasma): 11.5% | Tmax [4]: 3 min | remaining at 1.5 h [5]: 32.5% | remaining at 0.5 h [6]: 51% | plasma protein binding [7]: 35% | Ratio (Nucleic Acid [8]): 1.8 | remaining at 3 h [9]: 18% | Tmax [10]: 3 min | Drug uptake [11]: Active | Drug uptake [12]: Active | Ratio (Nucleic Acid [13]): 1.75 | Ratio (Nucleic Acid [14]): 2.3 | Tmax [15]: 3 min | remaining at 2 min [16]: 98% | remaining at 2.5 h [17]: 21.5% | Drug uptake [18]: Active | Tmax [19]: 3 min | Drug metabolism (Papio anubis): Active | Ratio (Nucleic Acid [20]): 2 | Drug uptake [21]: Active | Ratio (Nucleic Acid [22]): 2.5 | Drug uptake [23]: Active | remaining at 2 h [24]: 23.5% | Drug uptake [25]: Active | Drug uptake [26]: Active | Drug uptake [27]: Active | Tmax [28]: 3 min | Ratio (Nucleic Acid [29]): 1.8 | Tmax [30]: 3 min | Ratio (Nucleic Acid [31]): 2.4 | Ratio (Nucleic Acid [32]): 2 | remaining at 0.2 h [33]: 74% | remaining at 1 h [34]: 37% | Tmax [35]: 3 min
SMILES: Cn1c(=O)cnn(CCCCN2CCN(c3ccccc3OCC[18F])CC2)c1=O

From ChEMBL document CHEMBL2413016, “Synthesis and in vivo evaluation of [(18)F]2-(4-(4-(2-(2-fluoroethoxy)phenyl)piperazin-1-yl)butyl)-4-methyl-1,2,4-triazine-3,5(2H,4H)-dione ([(18)F]FECUMI-101) as an imaging probe for 5-HT1A receptor agonist in nonhuman primates” (Bioorg Med Chem, 2013)
